The text below walks through data of ChEMBL document CHEMBL3351487, “Synthesis, molecular docking and anti-mycobacterial evaluation of new imidazo[1,2-a]pyridine-2-carboxamide derivatives” (Eur J Med Chem, 2015).

Series [1] concerns Mycobacterium tuberculosis. Briefly: Antimycobacterial activity against Mycobacterium tuberculosis H37Rv ATCC 27294 after 7 days by MABA method. It counts as functional. As to conditions: H37Rv ATCC 27294, 168 h. The method, boiled down:
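Inoculum from fresh LJ culture resuspended in 7H9-S (7H9 broth, 0.1% casitone, 0.5% glycerol, OADC), adjusted to McFarland No. 1 and diluted 1:20. Drug stocks diluted in 7H9-S to four-fold the highest final concentration. Plates sealed and incubated at 37 °C in normal atmosphere for 7 days, then alamar blue added.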

Series [2] is described as follows: Cytotoxicity against HEK293T cells assessed as inhibition of cell growth at 50 ug/mL after 72 hrs by MTT assay. In kind it is cell-based, HEK-293T. As to conditions: human, read-out: GI. The gist of the method:
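HEK-293T cells exposed to each compound at one concentration (50) for 72 h. Viability was read from cellular conversion of MTT to formazan using a non-radioactive cell proliferation kit, and the result is given as percentage inhibition of cells.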

≈ marks a conversion by molar mass, not a printed value. Some results are limits rather than exact numbers.

As a reminder, the MIC is the lowest concentration found to suppress growth. Low readings indicate greater potency, high ones weaker potency. `O=C(NCc1ccc(C(F)(F)F)cc1)c1cn2cc(-c3cnn(CCN4CCOCC4)c3)ccc2n1` came in with a minimum inhibitory concentration (MIC) in series [1] of 12.5 µg/mL (≈ 25.1 µM). Further, in series [2], the inhibition at 72 h, 50 ug/mL was found to be 22.2%.

In series [1], `COc1ccccc1-c1ccc2nc(C(=O)NCc3ccncc3)cn2c1` had a minimal inhibitory concentration (MIC) of 12.5 µg/mL (≈ 34.9 µM). Also, the inhibition at 72 h, 50 ug/mL in series [2] was found to be 31.6%.

Compound `O=C(NC1CC1)c1cn2cc(-c3cnn(CCN4CCOCC4)c3)ccc2n1` showed an MIC in series [1] of 25 µg/mL (≈ 65.7 µM). For the same compound, in series [2], the inhibition at 72 h, 50 ug/mL amounted to 29.1%.

Regarding `CO[C@H]1/C=C/O[C@@]2(C)Oc3c(C)c(O)c4c(O)c(c(/C=N/N5CCN(C)CC5)c(O)c4c3C2=O)NC(=O)/C(C)=C\C=C\[C@H](C)[C@H](O)[C@@H](C)[C@@H](O)[C@@H](C)[C@H](OC(C)=O)[C@@H]1C` [RIFAMPIN], the minimal inhibitory concentration (MIC) in series [1] is 0.02 µg/mL (≈ 0.0243 µM).

Consider `Cn1cc(-c2ccc3nc(C(=O)NCc4ccco4)cn3c2)cn1`, for which the MIC in series [1] is greater than 50 µg/mL.

In series [1], `O=C(NCc1ccco1)c1cn2cc(-c3cccc4ncccc34)ccc2n1` showed an MIC of 25 µg/mL (≈ 67.9 µM). The inhibition at 72 h, 50 ug/mL in series [2] turned out to be 24.8%.

As to `Nc1ncccc1-c1ccc2nc(C(=O)NCc3ccco3)cn2c1`, the MIC in series [1] is 25 µg/mL (≈ 75 µM). Moreover, the inhibition at 72 h, 50 ug/mL in series [2] was 26.1%.

Take `O=C(NCc1ccc(F)cc1)c1cn2cc(-c3cccc4ncccc34)ccc2n1`: in series [1], inhibition of growth (MIC) required 25 µg/mL (≈ 63.1 µM). Also, the inhibition at 72 h, 50 ug/mL in series [2] is 28.1%.

In turn, `Nc1ncccc1-c1ccc2nc(C(=O)NCc3ccc(F)cc3)cn2c1` had an MIC in series [1] of 25 µg/mL (≈ 69.2 µM). The inhibition at 72 h, 50 ug/mL in series [2] came out at 40.8%.

`Cn1cc(-c2ccc3nc(C(=O)NCc4ccc(F)cc4)cn3c2)cn1` displayed an MIC in series [1] of 25 µg/mL (≈ 71.6 µM). In addition, in series [2], the inhibition at 72 h, 50 ug/mL turned out to be 36.1%.

`Cn1cc(-c2ccc3nc(C(=O)NCc4ccc5c(c4)OCO5)cn3c2)cn1`: the minimum inhibitory concentration (MIC) in series [1] was 6.25 µg/mL (≈ 16.6 µM). In addition, in series [2], the inhibition at 72 h, 50 ug/mL was found to be 25.6%.

`O=C(O)CCc1ccc(-c2ccc3nc(C(=O)NCc4ccc(F)cc4)cn3c2)cc1` gave an MIC in series [1] greater than 50 µg/mL.

With `NNC(=O)c1ccncc1` [ISONIAZID], it took 0.36 µg/mL (≈ 2.63 µM) to inhibit growth in series [1] (MIC).

`O=C(NCc1ccco1)c1cn2cc(-c3cnn(CCN4CCOCC4)c3)ccc2n1` returned a minimal inhibitory concentration (MIC) in series [1] of 12.5 µg/mL (≈ 29.7 µM). For the same compound, the inhibition at 72 h, 50 ug/mL in series [2] stood at 34.1%.

On to `CN1CCN(C(=O)c2ccc(-c3ccc4nc(C(=O)NCc5ccco5)cn4c3)cc2)CC1`, for which the MIC in series [1] was determined as 25 µg/mL (≈ 56.4 µM). In addition, the inhibition at 72 h, 50 ug/mL in series [2] amounted to 30.1%.

Turning to `O=C(NCc1ccc(C(F)(F)F)cc1)c1cn2cc(-c3cccc4ncccc34)ccc2n1`, 25 µg/mL (≈ 56 µM) was the least that counted as inhibitory in series [1] (MIC). Further, in series [2], the inhibition at 72 h, 50 ug/mL was determined as 37.8%.

Consider `O=C(NCc1ccncc1)c1cn2cc(-c3ccc(Cl)cc3)ccc2n1`, for which the lowest concentration to inhibit growth in series [1] (MIC) was 6.25 µg/mL (≈ 17.2 µM). Moreover, in series [2], the inhibition at 72 h, 50 ug/mL turned out to be 26.1%.

In the case of `O=C(NC1CCOCC1)c1cn2cc(-c3cnn(CCN4CCOCC4)c3)ccc2n1`, in series [1], the MIC turned out to be 6.25 µg/mL (≈ 14.7 µM). Besides, the inhibition at 72 h, 50 ug/mL in series [2] was found to be 30.1%.

Broadly, the MIC50 is an inhibitory concentration at the 50% level, which refers to growth in some studies and to a panel of isolates in others. In series [1], `CCc1nc2ccc(Cl)cn2c1C(=O)NCc1ccc(N2CCC(c3ccc(OC(F)(F)F)cc3)CC2)cc1` [TELACEBEC] showed an MIC50 of 2.7 nM (≈ 1.5 ng/mL).
